Results gathered from unrelated publications.
Lines come from different studies, so protocols differ.
MET: Hepatocyte growth factor receptor (MET, Homo sapiens, UniProt P08581)
MET M1250T: Hepatocyte growth factor receptor (MET, Homo sapiens, UniProt P08581, M1250T)
MET Y1235D: Hepatocyte growth factor receptor (MET, Homo sapiens, UniProt P08581, Y1235D)

With `Cc1cc(NC(=O)c2cccc3cc(-c4cccc5[nH]nc(N)c45)ccc23)ccc1F` the activity vs control was 106% (Hepatocyte growth factor receptor (MET, Homo sapiens, UniProt P08581, Y1230H); enzyme activity, inhibitor; 0.1 µM).
The remaining activity of `CC(C)(C)c1nc(-c2cccc(NS(=O)(=O)c3c(F)cccc3F)c2F)c(-c2ccnc(N)n2)s1` is reported as 89% (MET; enzyme activity, inhibitor, radiometric; 1 µM).
`CN(C)c1ncc(F)c(-c2cnn3ncccc23)n1` gave a remaining binding of 100% (MET M1250T; binding; 1 µM).
The remaining binding of `CC1=C(C#N)[C@@H](c2ccc3[nH]nc(C)c3c2)C(C#N)=C(c2ccc(Cl)cc2)N1` is reported as 52.6% (MET Y1235D; cell-free assay, competition with immobilised ligand; 1 µM).
`O=C(Nc1cnn(-c2csc(C(=O)NC3COC3)c2)c1)Nc1ccccc1Cl` gave a remaining activity of 102% (MET; enzyme activity, inhibitor; 5 µM).
`Nc1cnc(N2CCc3cc(S(=O)(=O)Nc4c(F)cc(Cl)cc4F)cc(N4CCCC4=O)c32)nc1` has a remaining binding of 69% (MET Y1235D; cell-free assay, competition with immobilised ligand; 1 µM).
`N[C@H]1CCN(c2nccc(-c3cnn4ncccc34)n2)C1` has a remaining binding of 100% (MET Y1235D; binding; 1 µM).
`CN1CCN(c2cnc3c(C4CCN(C(=O)c5ccc(OC(F)(F)F)cc5N)CC4)ncnc3c2)CC1` has a remaining binding of 100% (MET M1250T; cell-free assay, competition with immobilised ligand; 1 µM).
`COc1ccnn2ncc(-c3ccnc(N(C)C)n3)c12` has a remaining binding of 100% (MET M1250T; binding; 1 µM).
`Oc1ccc(-c2nc(-c3ccncc3)c(-c3ccc(F)cc3)[nH]2)cc1` gave a remaining signal of 94.4% (MET; cell-free assay; 0.5 µM).
`CNC(=O)c1cc2c(Oc3ccc(NC(=O)C4(C(=O)Nc5ccc(F)cc5)CC4)cc3)ccnc2cc1OC` has an inhibition of 100% (Hepatocyte growth factor receptor (MET, Homo sapiens, UniProt P08581, D1228N); enzyme activity, inhibitor, radiometric; 1 µM).
For `CN(C)C1CCN(CC#Cc2nn(C3CCCC3)c3nc(NCc4ccccc4)ncc23)C1` (stereo not drawn), the inhibition was 28% (MET; enzyme activity, inhibitor, FRET; 1 µM).
For `CC(=O)N1CCC(c2ccc(C(=O)NC(=N)N)cc2C(F)(F)F)CC1`, the remaining binding was 100% (MET; cell-free assay, competition with immobilised ligand; 1 µM).
For `CN(CCCC(F)(F)F)c1nccc(-c2cnn3ncccc23)n1`, the remaining binding was 100% (MET M1250T; binding; 1 µM).
`Cc1cnc(NC2CCOCC2)nc1-n1cnc(C(=O)NC(CN)c2cc(F)cc(Cl)c2)c1` (stereo not drawn) has a remaining activity of 101% (MET; enzyme activity, inhibitor, radiometric; 1 µM).
With `N#CCCc1ccc2c(c1)-c1[nH]c3ccc([N+](=O)[O-])cc3c1CC(=O)N2` the remaining signal was 119% (MET; cell-free assay; 0.5 µM).
For `COc1cc(Cl)c(C(=O)N[C@@H](CN[C@H]2CC[C@@H](N)CC2)Cc2ccc(C#N)cc2)cc1-c1ccc(CN[C@H](C)c2ccc(C)cc2)o1`, the remaining activity was 63% (MET; enzyme activity, inhibitor; 1 µM).
With `C[C@@H]1CCN(c2nccc(-c3cnn4ncccc34)n2)C1` the remaining binding was 84% (MET; binding; 1 µM).
For `CC(C)CC(=O)N1CCc2nc(-c3ccc(Br)cc3)nc(N(C)Cc3ccccc3)c2C1`, the remaining binding was 100% (MET Y1235D; cell-free assay, competition with immobilised ligand; 0.1 µM).
With `F[C@@H]1CCN(c2nccc(-c3cnn4ncccc34)n2)C1` the remaining binding was 100% (MET M1250T; binding; 1 µM).
`Cc1ccc(NC(=O)c2ccc(C)c(C(F)(F)F)c2)cc1C#Cc1nn(C2CCC(O)CC2)c2ncnc(N)c12` (stereo not drawn) gave a remaining signal of 124% (Hepatocyte growth factor receptor (MET, Homo sapiens, UniProt P08581, D1228H); cell-free assay; 10 µM).
The remaining binding of `Cc1c(NC(=O)c2cc(C(N)=O)nc3cc(F)ccc23)c(C(F)(F)F)nn1Cc1ccc(C(C)(C)C)cc1` is reported as 84% (MET Y1235D; cell-free assay, competition with immobilised ligand; 1 µM).
`CC/C(=N\NC(=O)NCc1cccc(O)c1)c1ccc(O)c(C)c1O` gave an inhibition of 0.7% (MET Y1235D; enzyme activity, inhibitor; 0.1 µM).
The remaining signal of `O=C1Nc2ccc(Cl)cc2C1=Cc1cc(Cl)c(O)c(Cl)c1` is reported as 96.4% (MET; cell-free assay; 0.5 µM).
With `Cc1ccc(C(=O)Nc2ccc(CN3CCN(C)CC3)c(C(F)(F)F)c2)cc1C#Cc1cnc2cccnn12` the remaining signal was 86% (MET M1250T; cell-free assay; 23.5 nM).
`Cc1cnn2ncc(-c3ccnc(N(C)C)n3)c2c1` has a remaining binding of 87% (MET Y1235D; binding; 1 µM).
With `O=C(O)[C@H]1[C@H](Cn2nnc3ccccc3c2=O)CC[C@@H]1C(=O)c1ccc(OCCC2CCOCC2)cc1` the remaining binding was 100% (MET Y1235D; cell-free assay, competition with immobilised ligand; 1 µM).
The remaining signal of `COc1cc2ncnc(Nc3ccc(F)c(Cl)c3)c2cc1OCCCN1CCOCC1` is reported as 92.4% (MET; cell-free assay; 0.5 µM).
With `CCCOc1ccc([C@@H]2[C@@H](C(=O)O)[C@H](c3ccc4c(c3)OCO4)CN2CC(=O)Nc2c(CC)cccc2CC)cc1` the remaining binding was 81% (MET M1250T; cell-free assay, competition with immobilised ligand; 1 µM).
`Nc1ncnc2occ(-c3ccc(NC(=O)Nc4cc(C(F)(F)F)ccc4F)cc3)c12` has a remaining signal of 1.6% (MET Y1235D; cell-free assay; 20 µM).
